# Data reported in ChEMBL document CHEMBL1149175, “Integrating fragment assembly and biophysical methods in the chemical advancement of small-molecule antagonists of IL-2: an approach for inhibiting protein-protein interactions” (J Med Chem, 2004).
# Test system: not listed separately
# Experiment: Volume distribution (steady state) of compound was determined in mouse
# Assay type: ADME, organism-based
# Conditions: in vivo, read-out: Vss
# In short: (§1)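 Male CD-1 mice, 10 mg/kg IV bolus via lateral tail vein, 2.5 mg/mL in PEG 400; three mice per time point. Cardiac blood into sodium-EDTA at 0.5–8 h, plasma by LC-MS/MS against a plasma standard curve; parameters from mean concentration–time profiles.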
row,Vd,Compound
1,1.1 L/kg,CC(C)C[C@@H](NC(=N)N)C(=O)NCC(=O)N1CCC(c2cc(-c3ccc(OCc4ccc(C(=O)O)o4)c(Cl)c3Cl)nn2C)CC1

# Test system: not listed separately
# Experiment: Plasma clearance in mouse
# Assay type: ADME, organism-based
# Conditions: read-out: Clp
# In short: as §1
row,clearance,Compound
1,13.6 mL/min/kg,CC(C)C[C@@H](NC(=N)N)C(=O)NCC(=O)N1CCC(c2cc(-c3ccc(OCc4ccc(C(=O)O)o4)c(Cl)c3Cl)nn2C)CC1

# Target: T1, Interleukin-2 (Homo sapiens, UniProt P60568)
# Experiment: Inhibition of mouse Interleukin-2 receptor alpha
# Conditions: target entry is the homologue from another species
# Target sequence in this assay (P60568 whole entry): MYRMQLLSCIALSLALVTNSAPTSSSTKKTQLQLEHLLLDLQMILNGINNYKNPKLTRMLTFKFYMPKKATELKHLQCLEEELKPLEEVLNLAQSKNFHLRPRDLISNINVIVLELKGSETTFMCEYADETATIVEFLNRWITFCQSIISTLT
row,IC50,Compound
1,2200 µM,COCC(=O)N[C@@H](Cc1ccc(C#Cc2ccccc2)cc1)C(=O)O
2,> 10000 µM,CNC(=O)C[C@H]1CCCN(C(=N)N)C1
3,7 µM,COC(=O)[C@H](Cc1ccc(C#Cc2ccccc2)cc1)NC(=O)C[C@H]1CCCN(C(=N)N)C1

# Target: T1, Interleukin-2
# Experiment: Inhibition of mouse interleukin-2 alpha receptor by ELISA
# Conditions: target entry is the homologue from another species
# In short: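 ELISA: 15 nM biotinylated IL-2Rα captured on streptavidin-coated wells; 3-fold serial compound dilutions with 5 nM IL-2 (2% DMSO final) in Superblock/0.01% Tween 20 incubated on receptor.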
# Target sequence in this assay (P60568 whole entry): as above
row,IC50,Compound
1,37 µM,COC(=O)[C@H](Cc1ccc(C#Cc2ccccc2)cc1)NC(=O)CNC(=O)[C@@H](CC1CCCCC1)N=C(N)N
2,26 µM,CC[C@@H](C)[C@H](N=C(N)N)C(=O)NCC(=O)N[C@@H](Cc1ccc(C#Cc2ccccc2)cc1)C(=O)OC
3,720 µM,COC(=O)[C@H](Cc1ccc(C#Cc2ccccc2)cc1)NC(=O)CNC(=O)[C@@H]1CCCN1C(=N)N
4,9 µM,COC(=O)[C@H](Cc1ccc(C#Cc2ccccc2)cc1)NC(=O)CNC(=O)[C@@H](N=C(N)N)C(C)(C)C
5,20 µM,COC(=O)[C@H](Cc1ccc(C#Cc2ccccc2)cc1)NC(=O)CNC(=O)[C@H](N=C(N)N)C1CCCCC1
6,> 2000 µM,COC(=O)[C@H](Cc1ccc(C#Cc2ccccc2)cc1)NC(=O)CNC(=O)CNC(=N)N
7,~2000 µM,COC(=O)[C@H](Cc1ccc(C#Cc2ccccc2)cc1)NC(=O)CNC(=O)[C@@H](C)N=C(N)N
8,1200 µM,COC(=O)[C@H](Cc1ccc(C#Cc2ccccc2)cc1)NC(=O)CNC(=O)CN(C)C(=N)N
9,80 µM,COC(=O)[C@H](Cc1ccc(C#Cc2ccccc2)cc1)NC(=O)CNC(=O)[C@@H](N=C(N)N)C(C)C
10,900 µM,COC(=O)[C@H](Cc1ccc(C#Cc2ccccc2)cc1)NC(=O)CNC(=O)[C@@H](CCC(N)=O)N=C(N)N
11,> 2000 µM,COC(=O)[C@H](Cc1ccc(C#Cc2ccccc2)cc1)NC(=O)CNC(=O)[C@H](N=C(N)N)C(C)C
12,280 µM,COC(=O)[C@H](Cc1ccc(C#Cc2ccccc2)cc1)NC(=O)CNC(=O)[C@H](C)N=C(N)N
13,1000 µM,COC(=O)[C@H](Cc1ccc(C#Cc2ccccc2)cc1)NC(=O)CNC(=O)[C@H]1CCCN1C(=N)N

# Target: T1, Interleukin-2
# Experiment: Effective concentration required against phosphorylation of Mammary gland factor/STAT5
# Assay type: functional, Mus musculus
# Conditions: not given
# In short: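 Mouse CTLL-2 T cells grown to about 1 × 10^6 cells/mL in RPMI/IL-2, starved of IL-2 overnight, then given 2-fold serial compound dilutions in medium with 0.1 ng/mL human IL-2 for 30 min at 37 °C. Phospho-STAT5 measured by western blot and densitometry, plotted against concentration; average of three experiments.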
# Target sequence in this assay (P60568 whole entry): as above
row,EC50,Compound
1,~25 µM,CC(C)C[C@@H](N=C(N)N)C(=O)NCC(=O)N1CCC(c2cc(-c3cccc(Cl)c3Cl)nn2C)CC1
2,100 µM,COC(=O)[C@H](Cc1ccc(C#Cc2ccccc2)cc1)NC(=O)C[C@H]1CCCN(C(=N)N)C1

# Target: T1, Interleukin-2
# Experiment: Concentration required to inhibit mouse interleukin-2 alpha receptor was determined by SPA assay
# Conditions: not given
# In short: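 SPA: compounds as 3-fold serial dilutions in DMSO added to 10 nM tritiated propionic acid-labeled IL-2 in Superblock, then to biotinylated IL-2Rα on streptavidin scintillant beads (0.7 mg/mL). Scintillation from receptor-bound IL-2 counted; IC50 by nonlinear regression of counts vs concentration.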
# Target sequence in this assay (P60568 whole entry): as above
row,IC50,Compound
1,2 µM,CC(C)C[C@@H](N=C(N)N)C(=O)NCC(=O)N1CCC(c2cc(-c3cccc(Cl)c3Cl)nn2C)CC1
2,3.5 µM,COc1ccc(-c2cc(C3CCN(C(=O)CNC(=O)[C@@H](CC(C)C)N=C(N)N)CC3)n(C)n2)c(Cl)c1Cl
3,30 µM,N=C(N)N[C@@H](C(=O)NCC(=O)N1CCC(c2cc(-c3ccc(O)cc3Cl)[nH]n2)CC1)C1CCCCC1
4,8.1 µM,CC(C)C[C@@H](N=C(N)N)C(=O)NCC(=O)N1CCC(c2cc(-c3ccc(O)c(Cl)c3Cl)nn2C)CC1
5,0.6 µM,CC(C)C[C@@H](N=C(N)N)C(=O)NCC(=O)N1CCC(c2cc(-c3ccc(OCc4ccc(CC(=O)O)cc4)c(Cl)c3Cl)nn2C)CC1
6,50 µM,Cn1nc(C2CCN(C(=O)CNC(=O)[C@H](N=C(N)N)C3CCCCC3)CC2)cc1-c1cccc(Cl)c1Cl
7,110 µM,NC(N)=N[C@@H](C(=O)NCC(=O)N1CCC(c2cc(-c3ccc(Cl)c(Cl)c3)n[nH]2)CC1)C1CCCCC1
8,500 µM,NC(N)=N[C@@H](C(=O)NCC(=O)N1CCC(c2nc(-c3ccc(Cl)cc3Cl)no2)CC1)C1CCCCC1
9,130 µM,Cc1cccc(-c2cc(C3CCN(C(=O)CNC(=O)[C@H](N=C(N)N)C4CCCCC4)CC3)[nH]n2)c1C
10,150 µM,N=C(N)N[C@@H](C(=O)NCC(=O)N1CCC(c2cccc(-c3ccc(Cl)cc3Cl)c2)CC1)C1CCCCC1
11,20 µM,Cn1nc(-c2cccc(Cl)c2Cl)cc1C1CCN(C(=O)CNC(=O)[C@H](N=C(N)N)C2CCCCC2)CC1
12,40 µM,NC(N)=N[C@@H](C(=O)NCC(=O)N1CCC(c2cc(-c3ccccc3Cl)n[nH]2)CC1)C1CCCCC1
13,400 µM,CC1C(c2cccc(Cl)c2Cl)=NN=C1C1CCN(C(=O)CNC(=O)[C@H](N=C(N)N)C2CCCCC2)CC1 (some centres undefined)
14,40 µM,COC(=O)c1ccc(COc2ccc(-c3cc(C4CCN(C(=O)CNC(=O)[C@@H](CC(C)C)N=C(N)N)CC4)n(C)n3)c(Cl)c2Cl)cc1
15,35 µM,CC(C)C[C@@H](N=C(N)N)C(=O)NCC(=O)N1CCC(c2cc(-c3ccc(OCc4ccccc4)c(Cl)c3Cl)nn2C)CC1
16,10 µM,N=C(N)N[C@@H](C(=O)NCC(=O)N1CCC(c2cc(-c3ccc(Cl)cc3Cl)[nH]n2)CC1)C1CCCCC1
17,50 µM,COc1ccc(-c2cc(C3CCN(C(=O)CNC(=O)[C@H](N=C(N)N)C4CCCCC4)CC3)[nH]n2)c(Cl)c1
18,120 µM,NC(N)=N[C@@H](C(=O)NCC(=O)N1CCC(c2cc(-c3ccccc3)n[nH]2)CC1)C1CCCCC1
19,150 µM,Cc1cccc(-c2cc(C3CCN(C(=O)CNC(=O)[C@H](N=C(N)N)C4CCCCC4)CC3)[nH]n2)c1
20,0.2 µM,CC(C)C[C@@H](N=C(N)N)C(=O)NCC(=O)N1CCC(c2cc(-c3ccc(OCc4ccc(C(=O)O)cc4)c(Cl)c3Cl)nn2C)CC1
21,130 µM,NC(N)=N[C@@H](C(=O)NCC(=O)N1CCC(c2cc(-c3cccc(Cl)c3)n[nH]2)CC1)C1CCCCC1
22,0.4 µM,CC(C)C[C@@H](N=C(N)N)C(=O)NCC(=O)N1CCC(c2cc(-c3ccc(OCc4cccc(C(=O)O)c4)c(Cl)c3Cl)nn2C)CC1
23,50 µM,Cc1ccccc1-c1cc(C2CCN(C(=O)CNC(=O)[C@H](N=C(N)N)C3CCCCC3)CC2)[nH]n1

# Target: T1, Interleukin-2
# Experiment: Dissociation constant for human Interleukin-2 by SPR assay
# Conditions: not given
# Target sequence in this assay (P60568 whole entry, looked up): as the sequence (P60568 whole entry) above
row,KdSPA,Compound
1,1.5 mM,COCC(=O)N[C@@H](Cc1ccc(C#Cc2ccccc2)cc1)C(=O)O
